Assay outcomes (PubChem BioAssay)
A selection: hits, their analogues and other compounds. The true share with any hit is near 3%.
NRP1-CendR mod – modulators of CendR peptide binding to NRP-1, primary screen, biochemical, fluorescence polarization, uHTS; FAM-RPARPAR peptide binding to NRP-1; inhibition, % at 25 µM; hit rate 0.85% among 360,000; AID 602438, 2012;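 active = inhibition or corrected inhibition above about 18%, plus a signal ratio from 0.5 to 1.5, limit read from the data, passing the limit was not always enough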
proKLK7 act – proKLK7 zymogen activators, primary screen, biochemical, fluorescence intensity; Kallikrein-7 (Homo sapiens), P49862; purified proKLK7, EDANS-DABCYL substrate fluorescence; 100% is mature enzyme control, 0% vehicle; activation, % at 7 µM; hit rate 0.9% among 370,000; AID 652039, 2013;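 active = activation above the mean of all tested compounds plus 3 SD, computed per campaign excluding outliers beyond control limits, cut at about 13% in these data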
Tn7 DDE FP – inhibitors of Tn7 peptide binding to fibrin DD(E), primary screen, biochemical, fluorescence polarization, human fibrin, Tn7 probe. inhibition, % at 8.3 µM. FP displacement of FITC-Tn7 peptide from fibrin DD(E); 0% = median of compound wells per plate. hit rate 0.13% among 370,000. Fibrinogen beta chain (Homo sapiens), P02675. AID 720508, 2013;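 active = inhibition above the mean of compounds falling within the control limits plus 3 SD of them, cut at about 14% in these data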;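 also: 0% = plate median of compound wells and 100% = 10 µM Aha-Tn7 peptide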
Target sequence (P02675 whole entry, looked up): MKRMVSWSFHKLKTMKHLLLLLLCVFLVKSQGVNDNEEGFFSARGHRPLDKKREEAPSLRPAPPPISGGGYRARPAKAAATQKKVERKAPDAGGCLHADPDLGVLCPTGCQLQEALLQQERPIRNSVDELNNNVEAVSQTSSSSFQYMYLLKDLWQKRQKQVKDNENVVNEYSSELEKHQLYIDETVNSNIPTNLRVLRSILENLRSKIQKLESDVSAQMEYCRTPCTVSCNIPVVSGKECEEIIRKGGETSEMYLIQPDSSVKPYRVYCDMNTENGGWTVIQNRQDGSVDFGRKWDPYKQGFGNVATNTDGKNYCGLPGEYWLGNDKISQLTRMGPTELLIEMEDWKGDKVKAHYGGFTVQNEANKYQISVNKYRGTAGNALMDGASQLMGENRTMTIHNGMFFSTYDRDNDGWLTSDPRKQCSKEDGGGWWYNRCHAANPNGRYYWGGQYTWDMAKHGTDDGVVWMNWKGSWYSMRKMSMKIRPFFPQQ
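System: human fibrin DD(E); quantity: Fibrin-DD(E) at 2 µM final; also added: fluorescent Tn7 probe at 0.1 µM; compound dosing: single nominal test concentration of 8.3 µM per compound; schedule: 10 min preincubation, 3 h with tracer, room temperature; detection: fluorescence polarization of the labelled Tn7 tracer; repeats: one replicate per compound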
PLCb3 inh – human PLC-beta3 inhibitors, primary screen, biochemical, fluorescence; Purified PLC-beta3, fluorogenic substrate; inhibition, % at 12.2 µM; hit rate 0.18% among 370,000; in the data active = inhibition above about 11%;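 also: 0% = median of compound wells on plate and 100% = full blocker control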
DDE Tn6 FP inh – inhibitors of Tn6 peptide binding to fibrin DD(E), primary screen, biochemical, fluorescence polarization, human fibrin, Tn6 probe; inhibition, % at 8.3 µM; hit rate 0.21% among 370,000; Fibrinogen beta chain (Homo sapiens), P02675; Fibrin DD(E) TRITC-Tn6 fluorescence polarization displacement;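 active = inhibition above a per-campaign cutoff: mean of compounds within control limits plus 3 SD, cut at about 15% in these data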;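 also: 0% = median of all compound wells on the plate and 100% = blocking peptide control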
PLC-gamma1 inh – PLC-gamma1 enzyme inhibitors, primary screen, biochemical, fluorescence, purified enzyme | AID 720700, 2013 | inhibition, % at 12.2 µM | hit rate 0.84% among 370,000 | fluorogenic substrate; in the data active = inhibition above about 9.5%
An asterisk follows results filed as active; i = inactive; x = not tested or not shown.

SMILES	NRP1-CendR mod	proKLK7 act	Tn7 DDE FP	PLCb3 inh	DDE Tn6 FP inh	PLC-gamma1 inh
O=C(NCCc1ccccc1)c1cc2sccc2n1Cc1ccccc1	-4	0	-2	4	-7	10*
CCCN1CCC(=O)N([C@H](CSc2ccc(Br)cc2)c2ccccc2)CC1	24*	0	0	-1	1	0
Cc1ccccc1Cn1cc(CN2[C@@H](Cc3ccccc3)COc3cc(Br)ccc3S2(=O)=O)nn1	x	0	3	-3	0	0
C/C(=C\c1ccc2c(c1)OCO2)C1Nc2cccc3cccc(c23)N1	17*	-1	7	-1	-13	0
Cc1ccc(-c2cc(C(=O)NN=Cc3ccc(-c4ccccc4)cc3)[nH]n2)cc1	x	0	-6	-2	1	0
NC(=O)c1ccccc1NC(=O)C(c1ccccc1)c1ccccc1	40*	1	-5	-8	1	-4
O=c1c(-n2cncn2)c[nH]n1-c1cccc(Cl)n1	18*	0	-5	-4	-4	-1
CN[C@H]1C[C@H]2c3[nH]c4cccc(-c5cccc(F)c5)c4c3CCN2C(=O)[C@H]1[C@H](C)O	x	-6	-2	-260	6	-201
Cc1cc(Cl)ccc1OC(C)C(=O)Nc1ccc([N+](=O)[O-])cn1 (stereo unspecified)	26*	0	7	0	2	4
COCCn1c(Cc2ccccc2)nnc1SCC(=O)NC1CC1	25*	-1	10	-6	-2	2
CN(Cc1ccccc1)C(=O)OCc1cn(Cc2cc(F)ccc2F)nn1	x	0	5	-1	-5	-4
O=C1CC(c2ccc3c(c2)OCO3)C2=C(CCCC2=O)N1 (stereo unspecified)	4	1	-2	3	6	10*
O=C(NC1CCC1)c1ccc(C#Cc2cccc(F)c2)cn1	x	1	0	-3	-4	1
CCOc1ccccc1NC(=O)C(Sc1ccccc1)c1ccccc1 (stereo unspecified)	27*	-1	-4	-2	-7	-1
CCCCn1nnnc1C(c1ccccc1)N1CCN(c2ccc(C)cc2)CC1 (stereo unspecified)	1	0	-6	11*	0	-2
O=C(CCn1cncn1)N1CCCC(N2CCN(c3ccc(F)cc3)CC2)C1 (stereo unspecified)	25*	1	6	3	0	5
O=c1cc(CSc2n[nH]c(-c3ccncc3)n2)nc2sccn12	24*	-1	-3	-3	-1	-2
CCN1CCN(C(=S)NC(=O)c2cccc(Br)c2)CC1	43*	0	10	-2	-1	1
CCc1cc2c(=O)c(-c3nc4ccccc4[nH]3)coc2c(CN2CCCCC2)c1O	4	-1	-4	-159	0	-114
COc1ccc(C2c3ccccc3NC3C2C(=O)N(Cc2ccc(OC)cc2OC)[C@H]3Cc2ccccc2)cc1 (stereo partly specified)	x	0	-4	-7	-1	-1
COc1ccc(C(=O)NCCN2C(=O)C3C4C=CC(C4)C3C2=O)cc1OC (stereo unspecified)	x	1	-4	4	5	3
Cc1sc(-c2ccccn2)nc1OC(=O)c1ccc(Cl)c(Cl)c1	11	0	-6	8	1	8
COc1ccc(N2C(=O)C3[C@@H](C2=O)C2(Cl)C(Cl)=C(Cl)C3(Cl)C2(OC)OC)cc1 (stereo partly specified)	27*	0	4	3	-5	-1
C#CCOCCOCCOCCNc1nc(N2CCN(C(=O)[C@H](CCCCN)n3cc(CN)nn3)CC2)nc(N2CCN(C(=O)[C@H](CCCCN)n3cc([C@@H](N)[C@H](C)CC)nn3)CC2)n1	10	-1	1	2	4	3
O=C(NCc1ccco1)C(c1ccco1)N(C(=O)Cn1nnc2ccccc21)c1ccc2c(c1)CCC2 (stereo unspecified)	19*	0	2	2	5	-1
SMILES	NRP1-CendR mod	proKLK7 act	Tn7 DDE FP	PLCb3 inh	DDE Tn6 FP inh	PLC-gamma1 inh
CC(C)CC(c1nnnn1Cc1cccs1)N1CCN(c2nc3ccccc3s2)CC1 (stereo unspecified)	6	0	5	10	8	9.9*
CSC(=S)NN=C(C)c1cccc(C)n1	27*	0	-7	-1	-3	2
Cc1ccc(S(=O)(=O)/N=C2\C(=O)c3ccccc3C([O-])=C2n2cc[n+](CCC(C)C)c2)cc1	31*	x	x	x	x	x
Cc1ccc(OCC(O)CNC2CCCC2)c(C)c1 (stereo unspecified)	0	0	-1	-5	0	0
CS(=O)(=O)N1C[C@]2(c3ccccc3)CC1Cc1ccccc12	x	x	-4	3	-2	2
COC(=O)c1ccc(CNC(=O)CCc2c[nH]c3ccccc23)cc1	6	0	4	-5	-1	-1
C#CCOCCOCCOCCNc1nc(N2CCN(C(=O)CCCCCCCCCCNC(=O)Cn3cc(CCCCCN)nn3)CC2)nc(N2CCN(C(=O)CCCCCCCCCCNC(=O)Cn3cc(CCCCCN)nn3)CC2)n1	18*	x	x	x	x	x
Cc1ccc(-n2[nH]c(C)c(/C=N/Nc3ccc([N+](=O)[O-])cc3[N+](=O)[O-])c2=O)cc1C	41*	0	2	-39	-3	3
O=C(Nc1nnc(C2CCCC2)s1)C1CCN(S(=O)(=O)c2ccc(Cl)cc2)CC1	-13	0	5	2	4	-2
O=C(COC(=O)c1ccccc1SCC(=O)N1CCCC1)Nc1ccccc1C(F)(F)F	32*	0	1	-9	10	-2
O=C(NCCN1CCOCC1)C(=O)NCC1CCCO1 (stereo unspecified)	38*	0	4	4	6	1
C[C@H](CCCCC1(C)OCCO1)CCC(=O)N(c1ccccc1)c1ccccc1	x	1	0	0	5	1
COc1cc(/C=N\NC(=O)c2ccc(Cn3nc([N+](=O)[O-])c(Cl)c3C)o2)ccc1O	0	0	-3	3	0	6
Cc1ccc(NC(=O)[C@@H]2CCCN2S(=O)(=O)c2cccc3cccnc23)c(C)c1	x	x	-4	5	6	6
Cc1cccc(NC(=O)CNC(=O)[C@H](CCc2ccccc2)NC(=O)[C@H]2O[C@@H](n3cnc4c(N)ncnc43)[C@H](O)[C@@H]2O)c1C	x	1	-7	0	7	2
CC(=O)c1cc(-c2cccc(Cl)c2O)c(=O)n2c1CCC2	x	0	5	0	5	0
O=C1NC[C@@H](CCCCN2CCN(CCC3CCCCC3)C(=O)C2=O)N(Cc2ccccc2)C1=O	13	0	5	6	-1	14*
O=C(C1=C[C@H](c2ccc(C(F)(F)F)cc2)C[C@H](OCCCCO)O1)N1CCN(Cc2ccc3c(c2)OCO3)CC1	29*	-1	-6	3	-1	2
COc1ccc(CSc2nnc(SCc3ccccc3)s2)cc1	x	0	-4	-1	3	-2
CCCN(C(=O)CSCc1ccc(Cl)cc1)c1c(N)n(Cc2ccccc2)c(=O)[nH]c1=O	27*	-2	-4	-33	-3	-24
